Source: ChEMBL document CHEMBL4350958, “Rational Design of Short Peptide Variants by Using Kunitzin-RE, an Amphibian-Derived Bioactivity Peptide, for Acquired Potent Broad-Spectrum Antimicrobial and Improved Therapeutic Potential of Commensalism Coinfection of Pathogens” (J Med Chem, 2019)
Converted amounts (≈) assume the structure as drawn. Where a SMILES comes first, the peptide text is derived from it.

Assays:
Lipid bilayer = assay: Induction of membrane disruption in PG/CL/PE large unilamellar vesicles assessed as calcein-entrapped liposome leakage at 64 uM after 15 mins by spectrofluorophotometric assay relative to control
Outline: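 Calcein (70 mM)-loaded LUVs of PG/CL/PE (2:1:7 w/w/w, E. coli membrane mimic), made by freeze-thaw and 100-nm extrusion, free dye removed on Sephadex G-50. LUVs (100 μM) exposed to peptide (1–64 μM) for 15 min. Leakage read at ex 490/em 520 nm: liposomes alone are background, Triton X-100 is 100%. Independent triplicates.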

Candida tropicalis [1] = assay: Antifungal activity against Candida tropicalis cgmcc2.1975 measured after 48 hrs by broth microdilution method; type: functional; conditions: cgmcc2.1975, 48 h
Outline: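 Modified CLSI M27-A2 microdilution. Yeast colonies were diluted in MOPS-buffered RPMI 1640 to a final (0.5–1) × 10^3 CFU mL−1 and mixed with an equal volume of peptide serially diluted in 0.2% BSA. After 48 h at 28 °C, MIC was read at A492 as the lowest concentration inhibiting 95% of growth. At least three independent experiments, each with three technical replicates.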

Staphylococcus aureus [2] = assay: Antibacterial activity against Staphylococcus aureus ATCC 29213 measured after 18 to 24 hrs in presence of ZnCl2; type: functional
Outline: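 MIC broth microdilution (MHB, 0.2% BSA peptide diluent, A492, 95% inhibition) run in the presence of physiological salts at final concentrations of 6 μM NH4Cl or 8 μM ZnCl2. Three independent assays, each with three technical replicates.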

Escherichia coli = assay: Antibacterial activity against Escherichia coli ATCC 25922 measured after 18 to 24 hrs in presence of NH4Cl; type: functional
[3] = Conformational stability in sodium dodecyl sulfate at 35 uM by CD spectra analysis; type: physicochemical
Outline: (§1)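 CD spectra from 190 to 250 nm of peptide at 35 μM in 10 mM PBS, 30 mM SDS micelles or 50% TFE, recorded in a 1.0-mm quartz cell. Ellipticity was converted to mean residue ellipticity. Three independent scans, each averaged over more than 3 runs.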

Lipopolysaccharide (LPS) = assay: Displacement of BODIPY-TR-cadaverine from Escherichia coli O111:B4 LPS after 1 hr by spectrofluorophotometric method
Outline: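 LPS from E. coli O111:B4 (50 μg/mL) preincubated 4 h with BODIPY-TR-cadaverine (5 μg/mL) in 50 mM Tris, pH 7.4. Mixed with equal volume of peptide (1-64 µM) and incubated 1 h at 37 °C, then fluorescence read. %ΔF = (Fobs−F0)/(F100−F0)×100, with 10 μg mL-1 polymyxin B defining F100. Three technical replicates per experiment.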

Staphylococcus aureus [4] = assay: Antibacterial activity against Staphylococcus aureus ATCC 29213 measured after 24 hrs; type: functional; conditions: ATCC 29213, 24 h
Outline: (§2)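 Broth microdilution modified from NCCLS. Mid-log bacteria at (0.5–1) × 10^5 CFU mL−1 in MHB, mixed with peptides serially diluted in 0.2% BSA. Incubated 24 h at 37 °C, read at A492. MIC taken as lowest concentration giving 95% growth inhibition. At least three independent experiments, each with three technical replicates.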

Staphylococcus aureus [5] = assay: Antibacterial activity against Staphylococcus aureus ATCC 25923 measured after 24 hrs; type: functional; conditions: ATCC 25923, 24 h; outline: as §2
Candida albicans [6] = assay: Antifungal activity against Candida albicans cgmcc2.2086 measured after 48 hrs in presence of ZnCl by broth microdilution method; type: functional; conditions: cgmcc2.2086, 48 h
[7] = Bactericidal activity against Salmonella pullorum ATCC 7913 incubated for 24 hrs followed by replating on agar plate and measured after overnight incubation; type: functional, Salmonella enterica subsp. enterica serovar Pullorum; conditions: Salmonella enterica, ATCC 7913, 24 h; read-out: MBC>99.9
Outline: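 Mid-log bacteria diluted in MHB to (0.5–1) × 10^5 CFU/mL and mixed 1:1 with peptide serially diluted in 0.2% BSA. After 24 h at 37 °C, 50 μL of each mixture was plated on agar and incubated overnight. MBC taken as the lowest concentration killing >99.9% of cells. At least three independent experiments, each with three technical replicates.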

Candida albicans [8] = assay: Fungicidal activity against Candida albicans cgmcc2.2086 incubated for 48 hrs followed by replating on YM agar plate and measured after 48 hrs; type: functional
Outline: (§3)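 Yeast diluted in MOPS-buffered RPMI 1640 to (0.5–1) × 10^3 CFU/mL (CLSI M27-A2, modified) and mixed 1:1 with peptide serially diluted in 0.2% BSA. After 48 h at 28 °C, 50 μL per well was plated on YM agar and incubated 48 h at 28 °C. MFC taken as the lowest concentration killing ≥99.9% of cells. Three or more independent experiments, triplicate wells.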

[9] = Conformational stability in sodium dodecyl sulfate assessed as beta-sheet conformation by measuring absorption spectra at minimum dichroic band at 35 uM by CD spectra analysis; type: physicochemical; outline: as §1
Candida tropicalis [10] = assay: Fungicidal activity against Candida tropicalis cgmcc2.1975 incubated for 48 hrs followed by replating on YM agar plate and measured after 48 hrs; type: functional; outline: as §3
Candida parapsilosis = assay: Fungicidal activity against Candida parapsilosis cgmcc2.3989 incubated for 48 hrs followed by replating on YM agar plate and measured after 48 hrs; type: functional; outline: as §3
Staphylococcus aureus [11] = assay: Antibacterial activity against Staphylococcus aureus ATCC 29213 assessed as ratio of MIC95 in presence of NaCl to in absence of NaCl; type: functional
[12] = Conformational stability in sodium dodecyl sulfate assessed as beta-sheet conformation by measuring absorption spectra at maximum dichroic band at 35 uM by CD spectra analysis; type: physicochemical; outline: as §1
Candida albicans [13] = assay: Antifungal activity against Candida albicans cgmcc2.2086 assessed as ratio of MIC95 in presence of NaCl to in absence of NaCl; type: functional

## CC[C@H](C)[C@H](NC(=O)[C@H](CCCCN)NC(=O)[C@H](C)NC(=O)[C@H](C)N)C(=O)N[C@H](C(=O)N[C@@H](CC(C)C)C(=O)N[C@@H](CC(N)=O)C(=O)N1CCC[C@H]1C(=O)N[C@@H](CCCCN)C(=O)N[C@@H](Cc1ccccc1)C(=O)N[C@@H](CCCNC(=N)N)C(=O)N[C@@H](CS)C(=O)N[C@@H](CCCCN)C(=O)N[C@@H](C)C(=O)N[C@@H](C)C(=O)N[C@@H](Cc1ccccc1)C(=O)N[C@@H](CS)C(N)=O)[C@@H](C)CC (H-AAKIILNPKFRCKAAFC-NH2)
Lipid bilayer
  Activity: < 5%
Candida tropicalis [1]
  MIC95: > 128 µM
Staphylococcus aureus [2]
  MIC95: > 128 µM
Escherichia coli
  MIC95: 32 µM
[3]
  Stability: Unstable
Lipopolysaccharide (LPS)
  Activity: Dose-dependent effect
Staphylococcus aureus [4]
  MIC95: > 128 µM
Staphylococcus aureus [5]
  MIC95: 64 µM (≈ 121 µg/mL)
Candida albicans [6]
  MIC95: > 128 µM
[7]
  MBC: > 128 µM

## H-AARIILRWRFR-NH2
Lipid bilayer
  Activity: 65%
Candida tropicalis [1]
  MIC95: 4 µM
Staphylococcus aureus [2]
  MIC95: 1 µM
Candida albicans [8]
  MFC<=99.9: 8 µM
Escherichia coli
  MIC95: 4 µM
[9]
  Activity: 216 to 220 nm
Candida tropicalis [10]
  MFC<=99.9: 4 µM
Candida parapsilosis
  MFC<=99.9: 8 µM
Lipopolysaccharide (LPS)
  Activity: Dose-dependent effect
Staphylococcus aureus [4]
  MIC95: 1 µM
Staphylococcus aureus [5]
  MIC95: 2 µM
Staphylococcus aureus [11]
  Ratio: 4
Candida albicans [6]
  MIC95: 8 µM
[12]
  Wavelength of maximum dichroic band: 200 nm
[7]
  MBC: 4 µM
Candida albicans [13]
  Ratio: 4

## H-AARRILRWIFR-NH2
Candida tropicalis [1]
  MIC95: 4 µM
Staphylococcus aureus [2]
  MIC95: 4 µM
Candida albicans [8]
  MFC<=99.9: 8 µM
Escherichia coli
  MIC95: 4 µM
Candida tropicalis [10]
  MFC<=99.9: 4 µM
Candida parapsilosis
  MFC<=99.9: 16 µM
Staphylococcus aureus [4]
  MIC95: 4 µM
Staphylococcus aureus [5]
  MIC95: 8 µM
Staphylococcus aureus [11]
  Ratio: 16
Candida albicans [6]
  MIC95: 8 µM
[7]
  MBC: 8 µM
Candida albicans [13]
  Ratio: 4
